IC50 and Activity data for 13 compounds are collected here from ChEMBL document CHEMBL4196181, “Flabellipparicine, a Flabelliformide-Apparicine-Type Bisindole Alkaloid from Tabernaemontana divaricata” (J Nat Prod, 2018).

pIC50: −log10 of the molar value. Activity calls are given as the source filed them. The rule behind the calls is not given here. Bounds are passed on as bounds.

In one test the test system is MCF7. Description: Cytotoxicity against human MCF7 cells after 72 hrs by sulforhodamine B assay. Format: functional, cell-based. The following applies: for pIC50: MCF7, 72 h. A digest of the protocol:
(§1)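 Antiproliferative test on MCF-7 human breast adenocarcinoma and A-549 human lung carcinoma cells. SN38 (7-ethyl-10-hydroxycamptothecin) served as positive control. IC50 is the concentration giving 50% inhibition of cell growth, calculated by a literature procedure.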
Background: Sulforhodamine B stains cellular protein and so reports cell mass.

The next test has as its system A549. Description: Cytotoxicity against human A549 cells after 72 hrs by sulforhodamine B assay. Particulars: for pIC50: A549, 72 h. Format: functional, cell-based. A digest of the protocol:
as §1

Broadly, the pIC50 is the negative decadic logarithm of the IC50, by convention in mol/L. Read a high pIC50 as a small IC50. On to `CC[C@@H]1CN(C)[C@@H]2Cc3c([nH]c4ccccc34)[C@H](c3ccc4c5c([nH]c4c3)[C@]3(C(=O)OC)C[C@H]4C[C@H](CC)[C@@H]3N(CC5)[C@H]4CC(C)=O)C[C@H]1[C@H]2C(=O)OC`, for which the pIC50 in the test on MCF7 was 5.89; in the test on A549, 5.92.
In the case of `CCc1c2c(nc3ccc(O)cc13)-c1cc3c(c(=O)n1C2)COC(=O)[C@]3(O)CC` [7-ETHYL-10-HYDROXYCAMPTOTHECIN], the values for the pIC50 with MCF7 and in the test on A549 were more than 10.00 and 6.70, respectively.
Consider `C/C=C1/CN2CC[C@@H]1/C(=C\[C@@H]1C[C@@H]3[C@H](CC)CN(C)[C@H](Cc4c1[nH]c1ccccc41)[C@@H]3C(=O)OC)c1[nH]c3ccccc3c1C2`, for which the pIC50 in the test with MCF7 is 6.10; in the test with A549, 5.09.
Consider `CCC1C[C@@H]2C[C@@]3(C(=O)OC)C4=Nc5ccccc5[C@@]4(O)CCN([C@@H]13)[C@H]2CC(C)=O` (stereo partly specified), for which the result in the test with MCF7 and with A549 was inactive.
Take `C/C=C1/C[N+]2(C)[C@@H]3Cc4c([nH]c5ccccc45)[C@]2(c2ccc4c5c([nH]c4c2)[C@@H]2C[C@H]4C[C@H](CC)[C@@H]2N(CC5)C4)C[C@H]1[C@H]3C(=O)OC`: the pIC50 was 5.89 in the test with MCF7 and 5.49 with A549.
As to `CC[C@@H]1CN(C)[C@@H]2Cc3c([nH]c4ccccc34)[C@H](c3ccc4c5c([nH]c4c3)[C@]3(C(=O)OC)C[C@H]4C[C@H](CC)[C@@H]3N(CC5)C4)C[C@H]1[C@H]2C(=O)OC`, the pIC50 is 5.27 in the test with MCF7 and less than 5.00 in the test with A549.
As to `C=C1c2[nH]c3ccccc3c2CN2CC[C@H]1/C(=C\C)C2`, the result with MCF7 and with A549 was inactive.
Take `CC[C@H]1[C@@H]2CCN3CC[C@@]4(C(=C2C(=O)OC)Nc2ccccc24)[C@@H]13`: the outcome in the test on MCF7 and in the test on A549 was inactive.
In the case of `C/C=C1/C[N+]2(C)[C@@H]3Cc4c([nH]c5ccccc45)[C@]2(c2ccc4c5c([nH]c4c2)[C@]2(C(=O)OC)C[C@H]4C[C@H](CC)[C@@H]2N(CC5)C4)C[C@H]1[C@H]3C(=O)OC`, the pIC50 was 5.14 with MCF7 and 5.92 in the test on A549.
Regarding `CC[C@H]1CN2CCc3cc(OC)c(OC)cc3[C@@H]2C[C@@H]1C[C@H]1NCCc2c1[nH]c1ccccc21`, the pIC50 is 8.70 in the test with MCF7 and 7.05 with A549.
As to `C/C=C1/CN2CC[C@@H]1[C@@]1(C[C@H]3C[C@@H]4/C(=C\Cc5c3n1c1ccccc51)C(=O)N(C)C[C@@H]4CC)c1[nH]c3ccccc3c1C2`, the pIC50 was less than 5.00 in the test with MCF7 and 5.12 in the test on A549.
On the same counts, the results for `C/C=C1/CN2CC[C@@H]1/C(=C\[C@@H]1C[C@@H]3/C(=C\C)CN(C)[C@H](Cc4c1[nH]c1ccccc41)[C@@H]3C(=O)OC)c1[nH]c3ccccc3c1C2` are 5.89 and 5.40.
As to `CC[C@@H]1CN(C)[C@@H]2Cc3c([nH]c4ccccc34)[C@H](c3ccc4c(c3)N=C3[C@@H]5C[C@H]6C[C@H](CC)[C@@H]5N(CC[C@@]34O)C6)C[C@H]1[C@H]2C(=O)OC`, the figures for the pIC50 in the test on MCF7 and with A549 were 5.89 and less than 5.00, respectively.
